Rows were chosen to be rich in hits. Some 5.9% of all compounds tested hit in one or more screens of this group.
T cruzi growth-1: T. cruzi intracellular proliferation inhibitors, primary screen, cell-based, beta-gal Tulahuen parasites, NIH3T3 host, luminescence. hit rate 5.9% among 77,000. inhibition, % at 8.34 µM. T. cruzi beta-gal in NIH3T3, GalScreen luminescence, 90 h;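 active means mean inhibition above about 93%, with at least 55% of replicates each passing it, limit read from the data, passing the limit was not always enough; inconclusive means only one of those two conditions holds; inactive means neither condition holds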
Pf Dd2 growth: P. falciparum Dd2 growth inhibitors, primary screen, SYBR Green fluorescence, single dose replicates; hit rate 2.3% among 94,000; activity change, % at 10 µM; 72 h; hits give low values; AID 1159554, 2015; in the data active means activity change below about -80%; inconclusive means no clear call, values can overlap the other calls
IDH1 mut inh: inhibitors of IDH1 R132H reductase, primary screen, biochemical, plate reader, single point; hit rate 0.18% among 70,000; diaphorase/resazurin fluorescence, 60 min; inhibition, % at 10 µM; AID 624101, 2012; Isocitrate dehydrogenase [NADP] cytoplasmic (Homo sapiens), O75874; in the data active means inhibition above about 34%; inconclusive means no clear call, values can overlap the other calls; inactive means below about 11%
Target sequence (O75874 whole entry R132H): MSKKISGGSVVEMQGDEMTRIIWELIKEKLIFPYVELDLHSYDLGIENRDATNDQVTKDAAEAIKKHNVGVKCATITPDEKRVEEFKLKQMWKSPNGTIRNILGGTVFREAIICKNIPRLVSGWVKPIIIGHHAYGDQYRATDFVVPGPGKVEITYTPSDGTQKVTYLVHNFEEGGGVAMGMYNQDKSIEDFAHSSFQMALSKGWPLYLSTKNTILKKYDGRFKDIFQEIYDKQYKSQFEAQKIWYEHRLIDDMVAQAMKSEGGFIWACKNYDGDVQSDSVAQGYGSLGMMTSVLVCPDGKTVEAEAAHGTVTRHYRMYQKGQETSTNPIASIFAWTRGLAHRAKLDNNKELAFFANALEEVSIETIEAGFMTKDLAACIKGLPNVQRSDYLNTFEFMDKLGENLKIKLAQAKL
KDM4C inh: inhibitors of GASC-1 (KDM4C) histone demethylase, primary screen, biochemical, single concentration HTS | Lysine-specific demethylase 4C (Homo sapiens), Q9H3R0 | GST-KDM4C 2-372, H3K9me3 peptide, LANCE TR-FRET | inhibition, % at 12.5 µM | hit rate 0.15% among 96,000 | AID 720574, 2013;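 active means mean replicate inhibition above about 25%, with at least 55% of replicates also reaching it, limit read from the data, passing the limit was not always enough; inconclusive means only one of those two conditions met; inactive means neither condition met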
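Material: GST-tagged GASC-1 (JMJD2C) catalytic fragment, aa 2-372. Input: enzyme final amount 10 nM. Medium: HEPES buffer, pH 7.5, plus ascorbate. Reagent: H3K9me3 peptide substrate, Fe(II), 2-oxoglutarate. Doses: single dose. Times: reaction 30 min RT, detection step 1 h RT. Measured by: LANCE TR-FRET. Evaluation: Fall in 671/618 emission ratio as inhibition.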
T cruzi growth-2: T. cruzi intracellular proliferation inhibitors, confirmation, cell-based, NIH3T3 host, beta-gal parasite, luminescence, cherry-pick; inhibition, % at 8.35 µM; AID 651739, 2012; hit rate 72% among 5,600; shares compounds with T cruzi growth-1; T. cruzi beta-gal in NIH3T3, GalScreen luminescence, 90 h;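 active means mean replicate inhibition above about 95% and at least 55% of replicates individually reaching it, limit read from the data; inconclusive means only one of the two criteria is met; inactive means neither criterion is met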
T cruzi growth-3: inhibitors of intracellular T. cruzi replication, confirmation, NIH3T3 host cells, beta-gal parasites, cherry-pick, set 2 | shares compounds with T cruzi growth-1 | T. cruzi beta-gal in NIH3T3, GalScreen luminescence, 90 h | inhibition, % at 2.09 µM | hit rate 21% among 5,600 | AID 651740, 2012;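 active means mean inhibition above about 95%, with at least 55% of replicates also reaching it, limit read from the data; inconclusive means meets just one of the two conditions; inactive means meets neither condition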
NIH3T3 tox: cytotoxicity in mouse NIH/3T3 fibroblasts, confirmation, cytotoxicity control for T. cruzi proliferation inhibitor project, cell-based, cherry-pick, single point. shares compounds with T cruzi growth-1. NIH/3T3 viability, CellTiter-Glo ATP luminescence, 90 h. hit rate 14% among 5,600. cytotoxicity (signal decrease), % at 8.35 µM;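 active means mean signal decrease across replicates above about 35% based on untreated-well scatter, with enough replicates individually passing, limit read from the data; inconclusive means no rule stated though some were filed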
3T3 cytotox 2: NIH/3T3 fibroblast cytotoxicity, confirmation, cytotoxicity control, cell-based, cherry-pick, single point, set 2. AID 651744, 2012. inhibition, % at 24.9 µM. hit rate 56% among 5,600. shares compounds with T cruzi growth-1. NIH/3T3 viability, CellTiter-Glo ATP luminescence, 90 h;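 active means mean loss of cell viability signal at or above a set limit, and enough replicates individually reaching it; inconclusive means meets only the mean limit or only the replicate share; inactive means meets neither condition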
A number is an active result; i = inactive; ? = inconclusive; nt = not tested or not shown.

SMILES	T cruzi growth-1	Pf Dd2 growth	IDH1 mut inh	KDM4C inh	T cruzi growth-2	T cruzi growth-3	NIH3T3 tox	3T3 cytotox 2
COc1cccc(-c2ccc3c(c2)O[C@H](CN(C)C(=O)C2CCCCC2)[C@H](C)CN([C@@H](C)CO)S3(=O)=O)c1	117	i	nt	i	103	i	i	89
O=C(C[C@@H]1CC[C@@H]2[C@H](COC[C@@H](O)CN2C(=O)Nc2ccc(Cl)c(Cl)c2)O1)NCc1ccncc1	127	i	nt	i	i	i	i	?
C[C@H](CO)N1C[C@H](C)[C@H](CN(C)Cc2ccc(C(F)(F)F)cc2)Oc2ccc(NS(=O)(=O)c3ccccc3)cc2C1=O	104	i	i	i	i	i	i	i
COc1ccccc1C#Cc1cnc2c(c1)C(=O)N([C@H](C)CO)C[C@@H](C)[C@H](CN(C)C(=O)CC1CC1)O2	108	i	nt	i	102	i	i	39
Nc1nc(-c2ccco2)nn1C(=O)c1ccco1	nt	nt	i	nt	nt	nt	nt	nt
Cc1ccc(-c2ccc3c(c2)O[C@@H](CN(C)Cc2ccncc2)[C@H](C)CN([C@@H](C)CO)S3(=O)=O)cc1	123	-89	i	i	98	i	65	100
C[C@H]1CN([C@@H](C)CO)S(=O)(=O)c2ccc(C#CCC3CCCC3)cc2O[C@H]1CN(C)C(=O)CN(C)C	i	i	i	i	nt	nt	nt	nt
COc1ccc2c3c([nH]c2c1)[C@@H](CO)N(S(C)(=O)=O)CC31CCN(C(=O)Nc2ccccc2)CC1	nt	i	nt	i	nt	nt	nt	nt
O=C(C[C@@H]1CC[C@@H]2[C@H](COC[C@H](O)CN2CC2CCCCC2)O1)NCc1ccc(F)cc1	?	nt	nt	i	i	i	i	i
C[C@@H]1CN([C@H](C)CO)C(=O)CCCn2cc(nn2)CO[C@@H]1CN(C)C(=O)Nc1ccc(N2CCN(C)CC2)cc1	i	i	i	i	nt	nt	nt	nt
C[C@@H]1CCCCO[C@H](CN(C)Cc2ccc(Cl)c(Cl)c2)[C@@H](C)CN([C@@H](C)CO)C(=O)c2cc(NC(=O)Nc3ccc(F)cc3)ccc2O1	100.8	i	i	i	i	112.4	i	33.5
CN1c2ccc(Br)cc2[C@@H]2[C@@H](CCN2S(=O)(=O)c2ccc(F)cc2)[C@H]1CO	i	i	nt	i	nt	nt	nt	nt
O=C(Nc1cc(Cl)cc(Cl)c1)N[C@@H]1CC[C@@H](CCNS(=O)(=O)c2cccc(F)c2)O[C@@H]1CO	147	i	i	i	104	i	i	65
Cc1ccc(S(=O)(=O)N2CC[C@@H]3[C@@H](CO)Nc4ccc(C#Cc5ccccc5F)cc4[C@@H]32)cc1	102	i	nt	i	97	102	i	i
C[C@H](CO)N1C[C@H](C)[C@H](CN(C)C(=O)C2CCCCC2)OCCCC[C@H](C)Oc2ccc(NC(=O)Nc3ccccc3)cc2C1=O	i	i	nt	nt	nt	nt	nt	nt
C[C@H](CO)N1C[C@H](C)[C@H](CN(C)C(=O)NC2CCCCC2)OCCCC[C@H](C)Oc2ccc(NS(=O)(=O)c3ccccc3)cc2C1=O	94	i	nt	i	?	i	i	i
C[C@@H]1CN([C@H](C)CO)C(=O)c2cc(NC(=O)C3CCCCC3)ccc2O[C@@H](C)CCCCO[C@@H]1CN(C)C(=O)C1CCCCC1	i	i	nt	i	nt	nt	nt	nt
O=C(C[C@H]1CC[C@H]2[C@@H](COC[C@H](O)CN2C(=O)Nc2ccc(Cl)c(Cl)c2)O1)NCc1ccc(Cl)c(Cl)c1	97	i	nt	i	i	i	41	105
C[C@H](CO)N1C[C@H](C)[C@@H](CN(C)Cc2ccc(C(F)(F)F)cc2)Oc2ccc(NC(=O)Cc3cn(C)c4ccccc34)cc2CC1=O	i	i	i	i	nt	nt	nt	nt
Cc1ccc(-c2ccc3c(c2)O[C@@H](CN(C)Cc2cccnc2)[C@@H](C)CN([C@H](C)CO)S3(=O)=O)cc1	104	i	nt	i	107	102	62	31
CS(=O)(=O)N(CC(=O)Nc1cc(Cl)ccc1Cl)c1ccc2c(c1)OCCO2	nt	nt	i	nt	nt	nt	nt	nt
C[C@H](CO)N1C[C@H](C)[C@H](CN(C)C(=O)C2CCC2)Oc2cc(C#CCN(C)C)ccc2S1(=O)=O	?	i	nt	i	114	98	i	i
O=C(Nc1ccccc1)N1CCCCN2[C@@H](CO)[C@@H](c3ccc(C#Cc4ccccn4)cc3)[C@@H]2C1	101	i	nt	i	110	105	i	i
COc1cccc(C#Cc2ccc3c(c2)O[C@H](CN(C)C(C)=O)[C@@H](C)CN([C@@H](C)CO)S3(=O)=O)c1	?	i	i	i	102	i	i	49
O=C1C(=O)N(CCc2ccccc2)C(c2ccco2)C1C(=O)c1cc2ccccc2o1 (stereo not given)	nt	nt	i	nt	nt	nt	nt	nt
SMILES	T cruzi growth-1	Pf Dd2 growth	IDH1 mut inh	KDM4C inh	T cruzi growth-2	T cruzi growth-3	NIH3T3 tox	3T3 cytotox 2
OC[C@@H]1[C@H](c2ccc(-c3ccccc3)cc2)[C@H]2CN(Cc3cncnc3)CCCCN12	100.8	i	nt	i	?	i	i	52.5
COc1cccc(NC(=O)N(C)C[C@H]2Oc3cc(C#Cc4ccc(F)cc4)ccc3S(=O)(=O)N([C@H](C)CO)C[C@@H]2C)c1	94	i	nt	i	102	i	i	i
O=C(NC1CCCC1)N1CCCCN2[C@H](CO)[C@H](c3ccc(/C=C/c4ccccc4)cc3)[C@@H]2C1	114	i	nt	i	95	100	i	103
C[C@@H]1CN([C@@H](C)CO)C(=O)c2cc(-c3cncnc3)cnc2O[C@@H]1CN(C)C(=O)Nc1ccc2c(c1)OCO2	i	i	i	i	nt	nt	nt	nt
CC(=O)N1CCCCN2[C@H](CO)[C@H](c3ccc(-c4ccc(C)cc4)cc3)[C@@H]2C1	117	i	nt	i	98	i	44	34
C[C@H](CO)N1C[C@H](C)[C@@H](CN(C)S(=O)(=O)c2ccccc2F)Oc2cc(C#Cc3ccccc3)ccc2S1(=O)=O	123	i	i	i	107	116	i	?
Cc1ccccc1S(=O)(=O)N1CC(=O)N2[C@H](CO)[C@H](c3ccc(C#Cc4ccccc4)cc3)[C@H]2C1	nt	i	nt	i	nt	nt	nt	nt
CCC(Sc1nc2ccccc2o1)C(=O)Nc1cccc2ccccc12 (stereo not given)	nt	nt	i	nt	nt	nt	nt	nt
COc1cccc(C#Cc2ccc([C@@H]3[C@@H](C#N)N(C(=O)C4CCCC4)[C@H]3CO)cc2)c1	nt	i	nt	i	nt	nt	nt	nt
Cc1ccc(NC(=O)c2ccc(OCC(=O)Nc3ccc(Oc4ccccc4)cc3)cc2)c(C)c1	nt	nt	i	nt	nt	nt	nt	nt
